Key:
[1] = test system: Chikungunya virus; assay: Antiviral activity against wild type Chikungunya virus IMT infected in HEK293T cells assessed as reduction in virus infection after 24 hrs by FITC immunofluorescence-based single cell quantification high content screening assay; assay type: functional; conditions: HEK-293T
[2] = Cytotoxicity against HEK293T cells assessed as reduction in cell viability after 24 hrs by CellTiter-Glo luminescent assay; assay type: cell-based, HEK-293T; conditions: human
Outline: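 HEK 293T cell viability was measured by CellTiter-Glo luminescence after 24 h exposure to serial dilutions. Data were normalized to untreated cells (100%) and reagent background (0%). CC50, the concentration reducing viability by 50%, came from a five-parameter asymmetric fit.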

[3] = test system: Chikungunya virus; assay: Antiviral activity against full length Gaussia princeps Gluc-tagged Chikungunya virus IMT infected in HEK293T cells assessed as reduction in virus infection after 24 hrs by Gaussia luciferase reporter gene assay; assay type: functional, cell-based; conditions: HEK-293T
[4] = Selectivity index, ratio of CC50 for HEK293T cells to EC50 for full length Gaussia princeps Gluc-tagged Chikungunya virus IMT; assay type: toxicity; conditions: human, read-out: Ratio CC50/EC50
[5] = Half life in human liver microsomes; assay type: ADME, microsome
Outline: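 Compounds were incubated with human liver microsomes. Half-life = ln(2)/slope, where the slope is ln(% detected) plotted against time, using the mean of at least 3 independent experiments.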

[6] = test system: Chikungunya virus; assay: Antiviral activity against full length gluc-tagged Chikungunya virus 2008 Singapore SGP11 infected in HEK293T cells assessed as reduction in virus infection after 24 hrs by gaussia luciferase reporter gene assay; assay type: functional, cell-based; conditions: 2008 Singapore SGP11, HEK-293T
[7] = test system: Chikungunya virus; assay: Antiviral activity against full length gluc-tagged Chikungunya virus 2013 Caribbean CNR20235 infected in HEK293T cells assessed as reduction in virus infection after 24 hrs by gaussia luciferase reporter gene assay; assay type: functional, cell-based; conditions: 2013 Caribbean CNR20235, HEK-293T
[8] = test system: Chikungunya virus; assay: Antiviral activity against full length gluc-tagged Chikungunya virus IMT infected in human BJ cells assessed as reduction in virus infection after 24 hrs by gaussia luciferase reporter gene assay; assay type: functional, cell-based
[9] = Cytotoxicity against human BJ cells assessed as reduction in cell viability after 24 hrs by CellTiter-Glo luminescent assay; assay type: cell-based
Outline: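 BJ human fibroblast viability was measured by CellTiter-Glo luminescence after 24 h exposure to serial dilutions. Data were normalized to untreated cells (100%) and reagent background (0%). CC50 came from a five-parameter asymmetric fit.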

SMILES	EC50 [1] [µM]	CC50 at 24 h [2] [µM]	EC50 [3] [µM]	selectivity ratio [4]	half-life [5] [min]	EC50 [6] [nM]	EC50 [7] [nM]	EC50 [8] [µM]	CC50 at 24 h [9] [µM]
CCCNC(=O)C1CCN(C(=O)c2cc3occc3n2Cc2ccc(OC)cc2)CC1	5.24	37.2	6	6.2	2.74	–	–	–	–
CCCNC(=O)[C@H]1CC[C@H](NC(=O)c2cc3sc(Br)cc3n2Cc2ccc(OC)cc2)CC1	–	> 100	14.3	> 7	3.97	–	–	–	–
CCCNC(=O)C1CCN(C(=O)c2cc3sc(Br)cc3n2Cc2ccc(OC)cc2)CC1	–	> 100	3.1	> 32	2.91	–	–	–	–
CCCNC(=O)C1CC12CN(C(=O)c1cc3sc(Br)cc3n1Cc1ccc(OC)cc1)C2 (stereo not given)	–	> 100	20.2	> 5	19.5	–	–	–	–
CCCNC(=O)[C@@H]1[C@@H]2CCC[C@H]1CN(C(=O)c1cc3sc(Br)cc3n1Cc1ccc(OC)cc1)C2	–	> 100	12.6	> 7.9	–	–	–	–	–
CCCNC(=O)C1CC12CCN(C(=O)c1cc3sc(Br)nc3n1Cc1ccc(OC)cc1)CC2 (stereo not given)	> 25	81.3	8.21	9.9	4.97	–	–	–	–
CCCNC(=O)C1CC12CCN(C(=O)c1cc3sc(-c4ccccc4)nc3n1Cc1ccc(OC)cc1)CC2 (stereo not given)	14.1	> 100	7.7	> 13	41.8	–	–	–	–
CCCNC(=O)C1CCN(C(=O)c2cc3ncsc3n2Cc2ccc(OC)cc2)CC1	14	42.7	9.39	4.5	32.6	–	–	–	–
CCCNC(=O)C1CCN(C(=O)c2cc3sccc3n2Cc2ccc(Cl)cc2)CC1	–	–	–	–	10.3	–	–	–	–
CCCNC(=O)[C@@H]1C[C@H]2CCC[C@@H](C1)[C@H]2NC(=O)c1cc2sc(Br)cc2n1Cc1ccc(OC)cc1	–	> 100	> 100	–	–	–	–	–	–
CCCNC(=O)[C@H]1[C@@H]2CCC[C@H]1CN(C(=O)c1cc3sc(Br)nc3n1Cc1ccc(OC)cc1)C2	–	57.5	13.4	4.3	2.89	–	–	–	–
CCCNC(=O)C1CN(C(=O)c2cc3sc(Br)cc3n2Cc2ccc(OC)cc2)C1	–	> 100	13.6	> 7.4	7.73	–	–	–	–
CCCNC(=O)C1CCN(C(=O)c2cc3sc(-c4ccccc4)nc3n2Cc2ccc(OC)cc2)CC1	5.63	22.9	3.02	7.6	40.8	–	–	–	–
[2H]C([2H])(c1ccc(OC)cc1)n1c(C(=O)N2CCC(C(=O)NCCC)CC2)cc2sc(Br)cc21	2.06	> 100	2.03	> 49	3.53	–	–	–	–
CCCNC(=O)C1CCN(C(=O)c2cc3scnc3n2Cc2ccc(OC)cc2)CC1	4.72	19.1	4.56	4.2	27.7	–	–	–	–
CCCNC(=O)C1CCN(C(=O)c2cc3[nH]cnc3n2Cc2ccc(OC)cc2)CC1	–	> 100	42.8	> 2.3	76.2	–	–	–	–
CCCNC(=O)C1CCN(C(=O)c2cc(Br)cn2Cc2ccc(OC)cc2)CC1	–	55	21.4	2.6	2.17	–	–	–	–
CCCNC(=O)C1CCN(C(=O)c2cc3ccccc3n2Cc2ccc(OC)cc2)CC1	8.26	26	7.86	3.3	2.66	–	–	–	–
CCCNC(=O)C1CCN(C(=O)c2cc3sc(C)cc3n2Cc2ccc(OC)cc2)CC1	–	–	–	–	2.69	–	–	–	–
CCCNC(=O)C1CCN(C(=O)c2cc3oc(Br)cc3n2Cc2ccc(OC)cc2)CC1	1.86	21.9	1.93	11	9.5	–	–	–	–
CCCNC(=O)C1CCN(C(=O)c2cc3sc(Br)nc3n2Cc2ccc(OC)cc2)CC1	2.96	36.7	1.06	35	2.99	–	–	–	–
CCCNC(=O)[C@@H]1CCCN1C(=O)c1cc2sc(Br)cc2n1Cc1ccc(OC)cc1	–	72.4	21.2	3.4	18.2	–	–	–	–

SMILES	EC50 [1] [µM]	CC50 at 24 h [2] [µM]	EC50 [3] [µM]	selectivity ratio [4]	half-life [5] [min]	EC50 [6] [nM]	EC50 [7] [nM]	EC50 [8] [µM]	CC50 at 24 h [9] [µM]
CCCNC(=O)C1CCN(C(=O)c2cccn2Cc2ccc(OC)cc2)CC1	–	> 100	25.7	> 3.9	6.71	–	–	–	–
CCCNC(=O)C1CCN(C(=O)c2cc3[nH]ccc3n2Cc2ccc(OC)cc2)CC1	–	> 100	11.4	> 8.8	23.1	–	–	–	–
CCCNC(=O)C1CCN(C(=O)c2ccc(Br)n2Cc2ccc(OC)cc2)CC1	–	> 100	16.8	> 6	7.32	–	–	–	–
CCCNC(=O)[C@@H]1C[C@H]2CCC[C@@H](C1)[C@@H]2NC(=O)c1cc2sc(Br)cc2n1Cc1ccc(OC)cc1	–	> 100	14	> 7.1	45.1	–	–	–	–
CCCNC(=O)C1CC12CCN(C(=O)c1cc3sc(Br)cc3n1Cc1ccc(OC)cc1)CC2 (stereo not given)	15.7	> 100	9.35	> 11	5.83	–	–	–	–
CCCNC(=O)C1CCN(C(=O)c2cc3ccsc3n2Cc2ccc(OC)cc2)CC1	6.5	23.4	8.86	2.6	4.08	–	–	–	–
CCCNC(=O)C1CCN(C(=O)c2cc3nc(Br)sc3n2Cc2ccc(OC)cc2)CC1	3.87	46.8	2.22	21	22.1	–	–	–	–
CCCNC(=O)C1CCN(C(=O)c2cc3cc(Br)ccc3n2Cc2ccc(OC)cc2)CC1	–	> 100	> 100	–	3.94	–	–	–	–
COc1ccc(Cn2c(C(=O)N3CCC(C(=O)NC(C)C)CC3)cc3sc(Br)cc32)cc1	2.47	> 100	1.95	> 51	3.76	–	–	–	–
[2H]C([2H])(c1ccc(OC)cc1)n1c(C(=O)N2CCC(C(=O)NC([2H])(C([2H])([2H])[2H])C([2H])([2H])[2H])CC2)cc2sc(Br)cc21	2	> 100	1.72	> 58	3.8	–	–	–	–
CCCNC(=O)[C@@H]1C[C@H]2CCC[C@@H](C1)[C@@H]2NC(=O)c1cc2scnc2n1Cc1ccc(OC)cc1	–	> 25	11.4	> 2.2	44.6	–	–	–	–
CCCNC(=O)C1CCN(C(=O)c2cc3sccc3n2Cc2ccc(OC)cc2)CC1	–	–	7	2.7	10.6	–	–	–	–
CCCNC(=O)[C@H]1[C@@H]2CCC[C@H]1CN(C(=O)c1cc3sc(Br)cc3n1Cc1ccc(OC)cc1)C2	14.8	> 100	6.98	> 14	3.62	–	–	–	–
CCCNC(=O)C1CCN(C(=O)c2cc3sc(-c4ccccc4F)cc3n2Cc2ccc(OC)cc2)CC1	–	–	–	–	35.5	–	–	–	–
NC(=O)c1ncn([C@@H]2O[C@H](CO)[C@@H](O)[C@H]2O)n1 [RIBAVIRIN]	–	> 100	16.2	–	–	1890	1970	9.71	> 100
CCCNC(=O)[C@H]1[C@@H]2CCC[C@H]1CN(C(=O)c1cc3sc(-c4ccccc4)nc3n1Cc1ccc(OC)cc1)C2	12.5	> 100	9.64	> 10	35.1	–	–	–	–
[2H]C([2H])([2H])C([2H])(NC(=O)C1CCN(C(=O)c2cc3sc(Br)cc3n2Cc2ccc(OC)cc2)CC1)C([2H])([2H])[2H]	1.63	> 100	1.55	> 65	5.33	–	–	–	–
CCCNC(=O)[C@H]1CC[C@@H](NC(=O)c2cc3sc(Br)cc3n2Cc2ccc(OC)cc2)CC1	–	> 100	> 100	–	–	–	–	–	–
CCCNC(=O)[C@@H]1C[C@H]2CCC[C@@H](C1)[C@@H]2NC(=O)c1cc2sc(-c3ccccc3)nc2n1Cc1ccc(OC)cc1	> 25	> 100	5.32	> 19	27.2	–	–	–	–
CCCNC(=O)C1CCN(C(=O)c2cc3cc(Br)sc3n2Cc2ccc(OC)cc2)CC1	–	> 100	13.6	> 7.3	7.61	–	–	–	–
CCCCC(=O)C1CCN(C(=O)c2cc3sccc3n2Cc2ccc(OC)cc2)CC1	–	–	–	–	6.3	–	–	–	–
CCCNC(=O)C1CCN(C(=O)c2cc3sc(C#N)cc3n2Cc2ccc(OC)cc2)CC1	–	–	–	–	11.2	–	–	–	–
